According to ChEMBL document CHEMBL4368874, “Synthesis, biological evaluation, and structure activity relationship (SAR) study of pyrrolidine amide derivatives as N-acylethanolamine acid amidase (NAAA) inhibitors” (Medchemcomm, 2019):

T1: N-acylethanolamine-hydrolyzing acid amidase (Rattus norvegicus, UniProt Q5KTC7)
T1 sequence (Q5KTC7 whole entry): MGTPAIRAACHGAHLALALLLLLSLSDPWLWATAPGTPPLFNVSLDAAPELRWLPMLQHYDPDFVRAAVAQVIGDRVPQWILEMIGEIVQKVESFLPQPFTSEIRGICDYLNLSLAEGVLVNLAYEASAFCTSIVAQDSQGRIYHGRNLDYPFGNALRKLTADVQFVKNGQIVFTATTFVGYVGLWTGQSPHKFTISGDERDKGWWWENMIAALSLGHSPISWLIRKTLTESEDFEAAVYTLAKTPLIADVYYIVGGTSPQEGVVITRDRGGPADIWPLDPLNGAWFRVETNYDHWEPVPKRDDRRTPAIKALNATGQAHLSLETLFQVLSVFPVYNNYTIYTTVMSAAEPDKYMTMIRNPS

T2: Fatty-acid amide hydrolase 1 (Rattus norvegicus, UniProt P97612)
T2 sequence (P97612 whole entry): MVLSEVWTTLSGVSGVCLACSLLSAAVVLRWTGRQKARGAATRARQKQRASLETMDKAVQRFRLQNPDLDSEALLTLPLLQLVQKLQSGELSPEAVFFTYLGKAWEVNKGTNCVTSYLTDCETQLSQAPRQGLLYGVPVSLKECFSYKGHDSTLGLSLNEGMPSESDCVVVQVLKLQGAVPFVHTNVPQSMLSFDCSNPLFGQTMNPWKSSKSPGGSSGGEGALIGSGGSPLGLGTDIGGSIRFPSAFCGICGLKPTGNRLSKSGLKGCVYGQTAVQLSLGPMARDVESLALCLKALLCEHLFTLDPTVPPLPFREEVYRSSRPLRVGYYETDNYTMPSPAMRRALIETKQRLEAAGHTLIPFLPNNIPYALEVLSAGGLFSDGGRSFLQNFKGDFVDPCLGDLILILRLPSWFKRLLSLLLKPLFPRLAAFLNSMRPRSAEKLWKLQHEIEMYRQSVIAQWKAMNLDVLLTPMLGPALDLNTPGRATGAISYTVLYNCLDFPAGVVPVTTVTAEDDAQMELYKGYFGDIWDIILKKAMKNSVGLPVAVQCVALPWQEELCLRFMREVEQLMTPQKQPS


Legend:
[1] = target: T1, N-acylethanolamine-hydrolyzing acid amidase; assay: Inhibition of rat NAAA expressed in HEK293 cells using heptadecenoylethanolamide as substrate after 30 mins HPLC-MS/MS analysis
Outline: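 Enzyme source: HEK293 cells stably overexpressing rat NAAA, grown in DMEM/10% FBS with G418. Cells were sonicated in 20 mM Tris-HCl pH 7.5 with 0.32 M sucrose, and the 800 × g supernatant was used. 30 µg protein was incubated with 25 µM heptadecenoylethanolamide for 30 min at 37 °C in 50 mM phosphate pH 4.5 with 0.1% Triton X-100 and 3 mM DTT. Stopped with methanol containing heptadecanoic acid internal standard; remaining substrate measured by HPLC-MS/MS; IC50 from curve fitting.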

[2] = target: T2, Fatty-acid amide hydrolase 1; assay: Inhibition of rat FAAH expressed in HEK293 cells using [3H]AEA as substrate after 30 mins HPLC-MS/MS analysis; assay type: cell-based; conditions: in the assay text read “anandamide” for “[3H]AEA”
Outline: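 Lysate supernatant from HEK293 cells overexpressing rat FAAH (sonication in Tris-sucrose, 800 × g spin). 30 µg protein incubated at 37 °C with 25 µM anandamide in 50 mM Tris-HCl pH 8.0 containing 0.05% fatty-acid-free BSA. Quenched with methanol containing heptadecanoic acid internal standard; remaining substrate quantified by HPLC-MS/MS; IC50 by curve fitting.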

[3] = compound: O=C(/C=C/c1ccc(-c2ccccc2)cc1)N1CCCC1; assay: Competitive inhibition of rat NAAA expressed in HEK293 cells assessed as substrate Vmax at 5 uM using heptadecenoylethanolamide as substrate after 30 mins by Michaelis Menten plot analysis (reference value: 5.89 +/- 0.12 nmol/min/mg protein); assay type: cell-based
[4] = compound: O=C(/C=C/c1ccc(-c2ccccc2)cc1)N1CCCC1; assay: Competitive inhibition of rat NAAA expressed in HEK293 cells assessed as substrate Km at 5 uM using heptadecenoylethanolamide as substrate after 30 mins by Michaelis Menten plot analysis (reference value: 207 +/- 16 uM); assay type: cell-based

Molecule	IC50 [1]	other results
O=C(CCCCCCc1ccc(O)cc1)N1CCCC1	5.6 µM	–
O=C(CCc1ccc(-c2ccsc2)cc1)N1CCCC1	2.5 µM	–
O=C(CCCC/C=C/c1ccc(OCc2ccccc2)cc1)N1CCCC1	> 100 µM	–
O=C(CCc1ccc(-c2ccccc2)cc1)N1CCCC1	–	IC50 [2]: 91.5 µM
O=C(CCc1ccc(-c2ccc(Cl)cc2)cc1)N1CCCC1	48.6 µM	–
COc1cccc(CCCCCCC(=O)N2CCCC2)c1	> 100 µM	–
O=C(CCCCCCc1ccsc1)N1CCCC1	13.2 µM	–
Cc1ccccc1-c1ccc(CCC(=O)N2CCCC2)cc1	> 100 µM	–
O=C(CCCCCCc1cccc(Cl)c1)N1CCCC1	3.7 µM	–
Cc1cccc(CCCCCCC(=O)N2CCCC2)c1	8.3 µM	–
O=C(CCCCCCc1ccccc1F)N1CCCC1	13.7 µM	–
O=C(CCCCCCC1CCCCC1)N1CCCC1	5.7 µM	–
O=C(CCCCCCc1cccnc1)N1CCCC1	> 100 µM	–
O=C(CCC1CCC(c2ccccc2)CC1)N1CCCC1 (stereo not drawn)	0.48 µM	IC50 [2]: 66 µM
O=C(CCCCc1ccc2c(c1)OCO2)N1CCCC1	5.5 µM	IC50 [2]: 42.8 µM
O=C(CCCCCCc1cccs1)N1CCCC1	14.1 µM	–
O=C(CCc1ccc(-c2cccnc2)cc1)N1CCCC1	> 100 µM	–
O=C(O)c1cccc(CCCCCCC(=O)N2CCCC2)c1	> 100 µM	–
O=C(CCCCCCc1cccc(F)c1)N1CCCC1	7.3 µM	–
Cc1ccccc1CCCCCCC(=O)N1CCCC1	68.4 µM	–
COC(=O)c1cccc(CCCCCCC(=O)N2CCCC2)c1	> 100 µM	–
O=C(CCc1ccc(-c2ccccn2)cc1)N1CCCC1	> 100 µM	–
O=C(CCc1ccc(-c2ccccc2Cl)cc1)N1CCCC1	> 100 µM	–
O=C(CCc1ccc(-c2cccs2)cc1)N1CCCC1	> 100 µM	–
N-acylethanolamine-hydrolyzing acid amidase (Rattus norvegicus), Q5KTC7 (protein) MGTPAIRAACHGAHLALALLLLLSLSDPWLWATAPGTPPLFNVSLDAAPELRWLPMLQHYDPDFVRAAVAQVIGDRVPQWILEMIGEIVQKVESFLPQPFTSEIRGICDYLNLSLAEGVLVNLAYEASAFCTSIVAQDSQGRIYHGRNLDYPFGNALRKLTADVQFVKNGQIVFTATTFVGYVGLWTGQSPHKFTISGDERDKGWWWENMIAALSLGHSPISWLIRKTLTESEDFEAAVYTLAKTPLIADVYYIVGGTSPQEGVVITRDRGGPADIWPLDPLNGAWFRVETNYDHWEPVPKRDDRRTPAIKALNATGQAHLSLETLFQVLSVFPVYNNYTIYTTVMSAAEPDKYMTMIRNPS	–	Vmax [3]: 5.88 nmol/min/mg; Km [4]: 322 µM
